Source: PubChem BioAssay
PvdQ inh = P. aeruginosa PvdQ acylase inhibition. actives 0.063% (n = 340,000). inhibition, % at 10 µM. purified PvdQ acylase, fluorescence plate reader; in the data active = inhibition above about 30%, passing the limit was not always enough;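 also: 0% = vehicle neutral wells and 100% = reference inhibitor wells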
CR mimetic SO = lowers age-related superoxide in aged yeast cells; S. cerevisiae aged cells, superoxide DHE fluorescence; stronger effect = lower value; superoxide response (% of plate mean), % at 10 µM; actives 0.18% (n = 330,000); AID 2690;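 active = superoxide response under a set limit, about three screen SD below normal, cut at about 65% in these data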;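 also: yeast aged for seven days with compound at 30 °C before DHE staining; 100% = average MFI of all compound-treated wells on the plate with controls excluded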
VIM-2 inhibitor = inhibitors of Pseudomonas aeruginosa VIM-2 metallo-beta-lactamase; purified VIM-2, nitrocefin hydrolysis, epi-absorbance fluorescence; inhibition, % at 5.6 µM; actives 0.89% (n = 290,000);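 active = inhibition above the mean of all tested compounds plus 3 SD, cutoff set per screening run, cut at about 7.5% in these data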;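 also: red hydrolysis product quenches plate fluorescence so inhibitors raise well fluorescence; 0% = enzyme with DMSO and 100% = DMSO without enzyme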
PHOSPHO1 block = inhibitors of human PHOSPHO1 phosphatase | recombinant PHOSPHO1, absorbance phosphatase assay | actives 1.1% (n = 290,000) | inhibition, % at 13.3 µM; in the data active = inhibition above about 60%
Target sequence (Q8TCT1 whole entry, looked up): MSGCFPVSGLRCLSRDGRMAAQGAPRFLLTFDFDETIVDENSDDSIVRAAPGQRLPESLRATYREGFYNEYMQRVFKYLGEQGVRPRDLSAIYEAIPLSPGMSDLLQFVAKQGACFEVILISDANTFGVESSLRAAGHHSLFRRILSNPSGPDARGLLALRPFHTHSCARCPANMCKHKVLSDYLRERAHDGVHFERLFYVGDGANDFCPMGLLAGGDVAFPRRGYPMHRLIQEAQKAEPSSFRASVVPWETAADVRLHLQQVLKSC
IMP-1 inh = inhibitors of Pseudomonas aeruginosa IMP-1 metallo-beta-lactamase; purified IMP-1, nitrocefin hydrolysis, epi-absorbance fluorescence; inhibition, % at 5.6 µM; actives 0.45% (n = 290,000); AID 1556;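 active = inhibition above the mean plus 3 SD of all compounds in the same screening run, cut at about 4.5% in these data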;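 also: 0% = IMP-1 with DMSO and 100% = DMSO wells lacking enzyme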
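Material – recombinant IMP-1 enzyme, purified · Amount – IMP-1 0.2 nM before substrate addition · Medium – HEPES buffer pH 7.1 with ZnSO4 and Brij 35 · Timing – 25 °C, 15 min preincubation, 25 min reaction · Measured by – plate fluorescence quenching by hydrolysis product, ex 480/em 530 nm · Read-out – percent enzyme inhibition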
Active calls of the source: *; x = no result given. Compounds with a hit are over-represented: about 2.2% of the library has one in this group of screens.

SMILES | PvdQ inh | CR mimetic SO | VIM-2 inhibitor | PHOSPHO1 block | IMP-1 inh
Cc1ccc(NC(=O)C2=C(C(=O)O)CCCC2)cc1F | -8 | 96 | 1 | -1 | 7.9*
Cn1c(SCC(=O)NC2CC2)nnc1-c1ccco1 | 15 | 108 | -2 | -8 | -4
O=C(CNC(=O)C1COc2ccccc2O1)Nc1ccc(F)c(F)c1 (stereo not drawn) | -12 | 76 | x | x | x
CCCCCNC(=O)C(=O)C1C(=O)Nc2ccccc21 (stereo not drawn) | -10 | 56* | -2 | 28 | -1
Cc1[nH]c2ccccc2c1C(=O)COC(=O)c1ccc[n+]([O-])c1 | -2 | 96 | 8.9* | -4 | 2
CCN1CCN(C(=O)C2CCN(c3nnc(C)c4c(C)n(-c5ccc(C)cc5)nc34)CC2)CC1 | -14 | 107 | 9.1* | 24 | 1
Oc1ccc(-c2cn3c(n2)SCC3)cc1O | -13 | 91 | 0 | 80* | -4
COc1cc(NCCC(=O)c2cccs2)c(OC)cc1Cl | -1 | 78 | -1 | -98 | -4
CC(/C=N/n1c(COc2ccccc2)n[nH]c1=S)=C\c1ccccc1 | -4 | 101 | -4 | -27 | -5
O=C(NC(=S)N1CCN(c2nc(-c3ccccc3)cs2)CC1)c1cncc(Br)c1 | 2 | 109 | -2 | 3 | -3
Cc1cccc(C)c1NC(=O)c1nc(S(=O)(=O)Cc2ccccc2)ncc1Cl | -14 | 111 | -3 | 29 | -1
COc1ccc(CCNC(=O)c2ccc(S(=O)(=O)N3CCCCC3)cc2)cc1 | -3 | 110 | x | x | x
CN1CCN(C(=O)C2=C[C@H](c3ccccc3)C[C@H](OCc3ccc(CO)cc3)O2)CC1 | -10 | 93 | -2 | 30 | -3
Cc1ccc(C(=O)Cn2c(-c3ccccc3)noc2=O)cc1 | -6 | 114 | -3 | 62* | -3
CCCCN1C(=O)C2(NNc3ccccc3O2)c2ccccc21 (stereo not drawn) | -3 | 95 | -2 | 73* | -5
S=c1[nH]nc(-c2ccc3ccccc3n2)n1-c1cc(Cl)cc(Cl)c1 | -4 | 101 | -3 | 1 | -1
O=C1NC(=S)S/C1=C/c1ccc(N2CCOCC2)o1 | -1 | 92 | -5 | 86* | -3
CCSc1ccc(-c2cccc([N+](=O)[O-])c2)nn1 | 48* | 92 | -2 | -2 | -2
CS(=O)(=O)N(CC(=O)Nc1cc(Cl)ccc1Cl)c1ccccc1 | -8 | 95 | -1 | -2 | 4.6*
Cc1cc(=O)[nH]c(-n2[nH]c3c(c2=O)CCCC3)n1 | -11 | 102 | 1 | 30 | 14*
Cc1ccc(C(=O)c2coc3c2C(=O)C(=O)c2ccccc2-3)cc1 | -4 | 106 | -2 | 85* | 1
Cc1ccc(S(=O)(=O)N2CCN(C(=O)CSc3nc4ccccc4o3)C2)cc1 | -13 | 89 | -1 | -9 | 1
COc1ccc(-c2ccc(SCC(=O)NC3CCCCC3)nn2)cc1OC | 8 | 137 | -1 | 23 | -2
O=C(CN1CCN(Cc2ccccc2)CC1)c1c[nH]c2ccccc12 | -17 | 110 | 0 | 80* | -1
COc1cccc(-c2nn3c(-c4ccccn4)nnc3s2)c1 | -3 | 102 | 8.0* | 19 | -2
SMILES | PvdQ inh | CR mimetic SO | VIM-2 inhibitor | PHOSPHO1 block | IMP-1 inh
CCOC(=O)N1CCN(C(=O)COC(=O)c2cc(C)ccc2C)CC1 | 2 | 86 | x | x | x
Cc1ccccc1-c1cc(C(=O)NCC2CC2)nn1CC1CC(c2cccc([N+](=O)[O-])c2)=NO1 (stereo not drawn) | -11 | 95 | x | x | x
CCOC(=O)c1sc(NC(=O)CSc2nnc(Cc3ccccc3)o2)c(C#N)c1C | -16 | 89 | -3 | 86* | -3
CCn1c(SCC(=O)Nc2cccc(OC)c2)nnc1-c1ccc(Cl)cc1 | -1 | 98 | 0 | 74* | -2
Cc1ccc(CC(=O)Nc2ccccc2N2CCOCC2)cc1C | -13 | 97 | -6 | 14 | 6.3*
Fc1ccc(-c2cn3ccccc3n2)cc1 | 24 | 102 | 2 | 24 | 1
CSCCC(NC(=O)COc1ccccc1)C(=O)N(C)Cc1ccc(Cl)cc1Cl (stereo not drawn) | -15 | 82 | x | x | x
CC(Oc1ccc2c3c(c(=O)oc2c1)CCC3)C(=O)NCCN1CCOCC1 (stereo not drawn) | 6 | 96 | 12* | 11 | -2
CCC(C)NC(=O)c1cc2c(=O)n3ccccc3nc2s1 (stereo not drawn) | -28 | 93 | 1 | 61* | -2
